Where “and” joins values, the source holds several entries; their conditions need not be identical. Equal entries are not always repeated. Entries after “also recorded” stand apart in the source; their conditions may differ.
Assays:
[1] = In vivo metabolite identification by LC-MS in plasma, colon and feces; conditions: mice, 10 mg/kg MMT3-72 orally, 6 h
JAK1 = JAK1 (Homo sapiens, UniProt P23458); experiment: Kinase-Glo Max kinase assay, purified enzyme; format: biochemical
JAK2 = JAK2 (Homo sapiens, UniProt O60674); experiment: Kinase-Glo Max kinase assay, purified enzyme; format: biochemical
JAK3 = biological target: T1, JAK3 (Homo sapiens, UniProt P52333); experiment: Kinase-Glo Max kinase assay, purified enzyme; format: biochemical
T1 sequence (P52333 1-1124): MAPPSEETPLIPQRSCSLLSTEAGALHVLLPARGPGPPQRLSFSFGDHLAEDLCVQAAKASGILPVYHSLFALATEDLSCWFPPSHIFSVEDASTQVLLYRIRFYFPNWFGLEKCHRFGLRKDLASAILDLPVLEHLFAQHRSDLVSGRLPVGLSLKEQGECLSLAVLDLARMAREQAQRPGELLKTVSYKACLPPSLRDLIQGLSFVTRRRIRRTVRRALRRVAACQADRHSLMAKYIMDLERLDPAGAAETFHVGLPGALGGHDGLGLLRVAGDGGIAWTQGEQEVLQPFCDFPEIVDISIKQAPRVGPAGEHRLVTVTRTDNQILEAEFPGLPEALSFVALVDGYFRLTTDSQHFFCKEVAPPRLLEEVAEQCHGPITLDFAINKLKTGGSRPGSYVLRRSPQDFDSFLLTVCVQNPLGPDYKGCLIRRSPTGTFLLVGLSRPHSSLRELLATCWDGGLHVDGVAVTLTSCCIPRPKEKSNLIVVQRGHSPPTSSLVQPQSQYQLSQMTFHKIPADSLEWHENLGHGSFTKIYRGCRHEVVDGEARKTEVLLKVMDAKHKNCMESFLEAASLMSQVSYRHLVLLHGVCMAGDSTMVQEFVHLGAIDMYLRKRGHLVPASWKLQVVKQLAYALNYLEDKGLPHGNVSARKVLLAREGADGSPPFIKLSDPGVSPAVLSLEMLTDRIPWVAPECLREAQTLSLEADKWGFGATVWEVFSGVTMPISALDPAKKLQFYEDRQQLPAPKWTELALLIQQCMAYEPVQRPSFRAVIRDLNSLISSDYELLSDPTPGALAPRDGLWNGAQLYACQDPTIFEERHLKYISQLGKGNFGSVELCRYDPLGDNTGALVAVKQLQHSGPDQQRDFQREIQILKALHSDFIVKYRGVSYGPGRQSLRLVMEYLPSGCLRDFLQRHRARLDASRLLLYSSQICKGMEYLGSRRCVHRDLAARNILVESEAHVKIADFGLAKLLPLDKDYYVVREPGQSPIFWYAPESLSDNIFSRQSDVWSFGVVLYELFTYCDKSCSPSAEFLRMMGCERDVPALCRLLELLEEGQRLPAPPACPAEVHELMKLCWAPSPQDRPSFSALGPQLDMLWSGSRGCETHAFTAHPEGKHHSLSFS

TYK2 = TYK2 (Homo sapiens, UniProt P29597); experiment: Kinase-Glo Max kinase assay, purified enzyme; format: biochemical
[2] = In vitro conversion of MMT3-72 to MMT3-72-M2 by colon contents; format: in vitro ADME, mice
How it was run: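 Fresh colon contents from female C57BL/6 mice (6–8 weeks) were suspended at 10% (w/v) in PBS as an azoreductase source, or boiled to deactivate. Test compound at 0.1 mM final was shaken at 1000 rpm, 37 °C. Aliquots at 0, 1, 2, 4, 6, 24 and 48 h were diluted 10-fold and extracted with acetonitrile. Parent and released metabolite were quantified by LC-MS/MS.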

[3] = Pharmacokinetic study in mice; format: in vivo
How it was run: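 Female C57BL/6 mice (6–8 weeks) were dosed orally at 10 mg/kg in the pH-adjusted beta-cyclodextrin/hyaluronic acid/PBS vehicle. Sacrifice at 0.5, 2, 4, 12 and 24 h; cardiac blood for plasma; intestinal tissue homogenized in PBS to 10%; intestinal contents homogenized in PBS. Parent and metabolite were measured by LC-MS/MS (C18, 0.1% formic acid water/acetonitrile gradient, 0.4 ml/min). Detection limit 2 ng/ml or 2 ng/g. n = 3, mean ± SD.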

DSS-induced colitis [4] = experiment: DSS-induced colitis in mice: DAI score, colon length; format: in vivo; conditions: for improvement of DAI score or disease severity: 1 mg/kg orally every other day; for mice that developed moderate colitis / mice that developed severe colitis: n = 10
How it was run: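 Female C57BL/6 mice (6–8 weeks), randomized; 3% DSS in distilled water for 5 days, with water-only controls. Test compound or reference JAK inhibitor was given by oral gavage every other day in a pH-adjusted vehicle (80% v/v beta-cyclodextrin:water 1:4, 15% hyaluronic acid, 5% PBS); vehicle-only group. Stool consistency and occult blood were scored daily as DAI 0–3. Colon length was measured at sacrifice on day 5. Mean ± SD; ANOVA with Tukey.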

DSS-induced colitis [5] = experiment: H&E staining of colon tissues, DSS-induced colitis; format: in vivo, mice
phosphorylation of STAT3 = experiment: Western blot of colon tissues: STAT3 and phosphorylated STAT3; format: in vivo, mice; conditions: DSS-induced colitis, oral MMT3-72
How it was run: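 Colon tissue came from the DSS colitis study. It was rinsed in cold PBS, homogenized in RIPA buffer, sonicated and centrifuged; protein was measured by BCA. 200 μg total protein per group underwent SDS electrophoresis and transfer to PVDF. Blots were probed overnight at 4 °C with antibodies to JAK2, STAT3, phospho-STAT3 (Tyr705) and GAPDH, then HRP secondary for 1 h at room temperature, and imaged.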

[6] = single oral dose of radiolabeled fedratinib ref 21; cited from earlier work
[7] = 10 mg/kg orally every other day

Chain of TYK2 (P29597 whole entry): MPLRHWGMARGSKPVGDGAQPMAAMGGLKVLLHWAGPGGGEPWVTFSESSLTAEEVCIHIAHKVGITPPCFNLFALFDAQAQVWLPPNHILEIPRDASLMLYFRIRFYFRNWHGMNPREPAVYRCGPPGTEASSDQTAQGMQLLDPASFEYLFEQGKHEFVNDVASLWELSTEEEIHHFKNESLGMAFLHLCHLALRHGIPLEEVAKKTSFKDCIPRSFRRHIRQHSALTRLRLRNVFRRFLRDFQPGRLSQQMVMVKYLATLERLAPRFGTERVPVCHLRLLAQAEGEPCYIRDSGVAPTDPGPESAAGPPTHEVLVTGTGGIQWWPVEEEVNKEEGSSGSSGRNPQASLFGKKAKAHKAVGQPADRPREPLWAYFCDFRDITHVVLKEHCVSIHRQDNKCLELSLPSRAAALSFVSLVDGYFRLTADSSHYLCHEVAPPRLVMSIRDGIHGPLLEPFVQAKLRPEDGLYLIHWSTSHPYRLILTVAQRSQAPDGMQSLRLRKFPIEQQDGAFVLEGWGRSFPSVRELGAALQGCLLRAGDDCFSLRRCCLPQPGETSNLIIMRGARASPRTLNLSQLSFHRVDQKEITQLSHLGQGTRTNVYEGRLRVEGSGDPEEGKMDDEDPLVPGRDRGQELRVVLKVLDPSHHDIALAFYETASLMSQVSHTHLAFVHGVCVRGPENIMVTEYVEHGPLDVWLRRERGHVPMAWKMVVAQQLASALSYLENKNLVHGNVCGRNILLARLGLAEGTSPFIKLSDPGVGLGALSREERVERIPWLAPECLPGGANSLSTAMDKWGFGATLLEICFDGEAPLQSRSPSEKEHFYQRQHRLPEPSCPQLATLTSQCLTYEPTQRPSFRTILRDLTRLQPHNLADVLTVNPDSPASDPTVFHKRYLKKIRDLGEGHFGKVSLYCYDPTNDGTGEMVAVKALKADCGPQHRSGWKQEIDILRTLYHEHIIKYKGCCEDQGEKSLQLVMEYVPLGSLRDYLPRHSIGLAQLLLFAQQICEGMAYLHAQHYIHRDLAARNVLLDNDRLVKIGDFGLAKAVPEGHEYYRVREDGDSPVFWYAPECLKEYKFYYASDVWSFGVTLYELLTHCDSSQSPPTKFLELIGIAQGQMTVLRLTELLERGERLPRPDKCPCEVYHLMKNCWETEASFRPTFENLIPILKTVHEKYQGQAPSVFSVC
Chain of JAK1 (P23458 whole entry): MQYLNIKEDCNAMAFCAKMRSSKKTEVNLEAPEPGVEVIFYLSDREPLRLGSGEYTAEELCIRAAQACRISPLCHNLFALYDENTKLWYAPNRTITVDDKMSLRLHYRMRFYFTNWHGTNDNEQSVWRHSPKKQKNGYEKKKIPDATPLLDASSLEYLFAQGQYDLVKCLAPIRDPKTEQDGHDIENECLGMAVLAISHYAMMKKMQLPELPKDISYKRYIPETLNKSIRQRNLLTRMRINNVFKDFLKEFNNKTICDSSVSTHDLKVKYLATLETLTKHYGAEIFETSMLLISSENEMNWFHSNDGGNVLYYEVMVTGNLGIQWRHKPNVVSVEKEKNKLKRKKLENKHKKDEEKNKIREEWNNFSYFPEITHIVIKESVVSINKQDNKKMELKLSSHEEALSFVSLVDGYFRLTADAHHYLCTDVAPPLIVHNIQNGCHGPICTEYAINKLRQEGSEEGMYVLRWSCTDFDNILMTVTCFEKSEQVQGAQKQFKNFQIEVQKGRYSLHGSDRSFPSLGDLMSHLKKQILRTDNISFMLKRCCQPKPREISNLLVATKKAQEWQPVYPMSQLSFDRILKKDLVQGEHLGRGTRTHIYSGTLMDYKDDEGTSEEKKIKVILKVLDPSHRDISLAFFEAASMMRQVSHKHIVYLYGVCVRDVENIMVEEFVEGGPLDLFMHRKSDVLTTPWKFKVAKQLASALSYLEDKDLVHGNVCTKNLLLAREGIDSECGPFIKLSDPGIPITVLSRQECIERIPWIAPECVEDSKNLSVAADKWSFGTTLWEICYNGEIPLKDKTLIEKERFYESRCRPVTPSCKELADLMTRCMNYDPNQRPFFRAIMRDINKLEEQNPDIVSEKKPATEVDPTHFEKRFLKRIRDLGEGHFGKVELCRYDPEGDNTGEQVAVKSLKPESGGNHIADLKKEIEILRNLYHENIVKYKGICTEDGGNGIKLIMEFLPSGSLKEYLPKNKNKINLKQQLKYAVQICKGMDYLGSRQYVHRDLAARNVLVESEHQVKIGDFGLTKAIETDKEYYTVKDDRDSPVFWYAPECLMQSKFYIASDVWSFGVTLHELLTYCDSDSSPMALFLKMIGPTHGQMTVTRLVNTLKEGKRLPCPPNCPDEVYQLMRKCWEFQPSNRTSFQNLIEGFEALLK
Chain of JAK2 (O60674 whole entry): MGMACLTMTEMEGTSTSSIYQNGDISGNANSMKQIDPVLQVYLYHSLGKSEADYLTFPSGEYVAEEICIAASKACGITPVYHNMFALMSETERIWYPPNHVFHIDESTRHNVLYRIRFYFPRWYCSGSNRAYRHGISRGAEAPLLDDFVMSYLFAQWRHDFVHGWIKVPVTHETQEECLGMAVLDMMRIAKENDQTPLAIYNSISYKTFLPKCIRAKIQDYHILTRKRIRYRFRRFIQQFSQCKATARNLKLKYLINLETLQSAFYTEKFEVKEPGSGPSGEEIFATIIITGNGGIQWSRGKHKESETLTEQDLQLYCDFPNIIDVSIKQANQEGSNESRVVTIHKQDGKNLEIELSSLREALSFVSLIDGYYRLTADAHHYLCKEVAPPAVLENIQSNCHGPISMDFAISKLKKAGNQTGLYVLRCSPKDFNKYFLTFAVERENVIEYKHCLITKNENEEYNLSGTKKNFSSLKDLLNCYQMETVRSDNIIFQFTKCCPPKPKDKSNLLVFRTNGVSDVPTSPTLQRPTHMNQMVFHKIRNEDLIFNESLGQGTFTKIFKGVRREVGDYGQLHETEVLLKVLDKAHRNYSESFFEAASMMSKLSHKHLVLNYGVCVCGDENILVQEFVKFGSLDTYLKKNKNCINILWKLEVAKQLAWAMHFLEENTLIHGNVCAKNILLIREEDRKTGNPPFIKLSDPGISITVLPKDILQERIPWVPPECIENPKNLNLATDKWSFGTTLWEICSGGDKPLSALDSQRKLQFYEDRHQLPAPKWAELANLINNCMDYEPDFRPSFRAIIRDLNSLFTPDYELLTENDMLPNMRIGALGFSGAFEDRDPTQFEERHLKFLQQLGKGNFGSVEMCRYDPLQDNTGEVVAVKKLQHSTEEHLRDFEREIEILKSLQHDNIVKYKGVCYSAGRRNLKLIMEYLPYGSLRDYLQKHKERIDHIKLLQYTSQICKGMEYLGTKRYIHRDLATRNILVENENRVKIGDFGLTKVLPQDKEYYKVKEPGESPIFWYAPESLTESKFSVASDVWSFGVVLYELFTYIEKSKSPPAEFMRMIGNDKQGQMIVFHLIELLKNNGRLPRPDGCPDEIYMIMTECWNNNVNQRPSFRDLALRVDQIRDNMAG

Row | SMILES | where detected (plasma, colon tissues, feces), in words [1] | IC50 (JAK1; Enzyme IC50 JAK1, 0.1 mM ATP) [nM] | IC50 (JAK2; Enzyme IC50 JAK2, 0.1 mM ATP) [nM] | IC50 (JAK3) [nM] | IC50 (TYK2; Enzyme IC50 TYK2, 0.1 mM ATP) [nM] | improvement of DAI score or disease severity (DSS-induced colitis [4]) | improvement of DAI score vs DSS-induced colitis (DSS-induced colitis [4]; 5 mg/kg orally every other day) | recovery of colon length from DSS-induced colitis (DSS-induced colitis [4]; 10 mg/kg) | improvement of DAI score vs DSS-induced colitis (DSS-induced colitis [4]; [7]) | mice that developed severe colitis (DSS-induced colitis [4]; 10 mg/kg) | epithelial loss and infiltration of immune cells (H&E) (DSS-induced colitis [5]; 5 mg/kg) | epithelial loss and infiltration of immune cells (H&E) (DSS-induced colitis [5]; 10 mg/kg) | further results
1 | Cc1cnc(Nc2ccc(OCCOc3ccc(/N=N/c4ccc(C(=O)NCCC(=O)O)cc4)cc3C(=O)O)cc2)nc1Nc1cccc(S(=O)(=O)NC(C)(C)C)c1 [MMT3-72, (E)-2-(2-(4-((4-((3-(N-(tertbutyl)sulfamoyl)phenyl)amino)-5-methylpyrimidin-2-yl)amino)phenoxy)ethoxy)-5-((4-((2-carboxyethyl)carbamoyl)phenyl)diazenyl)benzoic acid] | only detected in the feces | 368 | 630 | 5240 | 4700 | did not improve DAI score or disease severity | 5 fold | recovered the colon length | 10 fold | no mice | reduced epithelial loss and decreased infiltration of immune cells | reduced epithelial loss and decreased infiltration of immune cells | stability in heat-deactivated colon contents ([2]; boiled colon contents, aqueous environment): most MMT3-72 remained intact; MMT3-72 metabolized ([2]; fresh colon contents, within 48 h of incubation): more than 90%; detection in colon/GI tissue or systemic circulation/plasma ([3]; mice, 10 mg/kg MMT3-72 orally): not detected; mice that developed moderate colitis (DSS-induced colitis [4]; 5 mg/kg): 10%; mice that developed severe colitis (DSS-induced colitis [4]; 5 mg/kg): no mice; mice that developed moderate colitis (DSS-induced colitis [4]; 10 mg/kg): no mice; phosphorylation of STAT3 in colon tissue (phosphorylation of STAT3): effectively inhibit the phosphorylation of STAT3; also recorded: inhibited the phosphorylation of STAT3
2 | Cc1cnc(Nc2ccc(OCCO)cc2)nc1Nc1cccc(S(=O)(=O)NC(C)(C)C)c1 [MMT3-72-M2, N-(tert-butyl)-3-((2-((4-(2-hydroxyethoxy)phenyl)amino)-5methylpyrimidin-4-yl)amino)benzenesulfonamide] | only detected in the colon tissues and the feces with limited detection in the plasma | 10.8 | 26.3 | 329 | 91.6 |  |  |  |  |  |  |  | IC50 (JAK1; IC50 JAK1 expressed in ng/ml, converted from nM): ~10.6 nM; IC50 (JAK2; IC50 JAK2 expressed in ng/ml, converted from nM): ~25.7 nM; IC50 (TYK2; IC50 TYK2 expressed in ng/ml, converted from nM): ~89.3 nM; formation of MMT3-72-M2 from MMT3-72 ([2]; fresh colon contents): readily converted from MMT3-72; concentration at 12 h ([3]; female, C57BL/6, mouse, colon tissue, po, 10 mg/kg): 131 ng/g and ~285 nM; duration of effective concentrations in colon tissue ([3]; mice, 10 mg/kg MMT3-72 orally): 12 h; Cmax in plasma ([3]; mice, 10 mg/kg MMT3-72 orally, 10 mg/kg): < 8 ng/mL; time after which undetectable in plasma ([3]; mice, 10 mg/kg MMT3-72 orally, limit of detection 2 ng/ml): 4 h
3 | Cc1cnc(Nc2ccc(OCCN3CCCC3)cc2)nc1Nc1cccc(S(=O)(=O)NC(C)(C)C)c1 [fedratinib] |  |  |  |  |  |  |  |  |  |  |  |  | excreted in feces unchanged [6]: 23%; fedratinib-derived radioactivity excreted in feces [6]: ~77%
4 | C[C@@H]1CCN(C(=O)CC#N)C[C@@H]1N(C)c1ncnc2[nH]ccc12 [tofacitinib, reference compound] |  |  |  |  |  | did not improve DAI score or disease severity | did not show any improvement in DAI score | recovered the colon length | showed improvement in DAI score | 10% | did not show improvement in epithelial cell loss and infiltration of immune cells | moderate improvement | 

— publication PMC10755797 (The Journal of Biological Chemistry, 2023)
